The source made the active and inactive calls.
Key:
Format in all cases: functional, organism-based
[1] = test system: sarcoma; assay: Antitumor activity against mouse Ridgeway osteogenic sarcoma cell allografted in po dosed mouse
[2] = test system: Mus musculus; assay: Antitumor activity against Gardner lymphosarcoma cell in po dosed mouse
[3] = test system: P388; assay: Antitumor activity against mouse P388 cells allografted in mouse assessed as survival at 2.7 mg/kg/day after 1 day
Outline: (§1)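 P388 ascites implanted ip in mice; sulfate salts dosed either daily or as a single dose on day 1, 10 animals per group. Survivors per total were recorded, median life span was calculated using all deaths and survivors, and percent increase of life span was reported.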

[4] = test system: P388; assay: Antitumor activity against mouse P388 cells allografted in mouse assessed as survival at 1.8 mg/kg/day after 1 day; outline: as §1
[5] = test system: P388; assay: Antitumor activity against mouse P388 cells allografted in mouse assessed as survival at 0.10 mg/kg/day administered from day 1 to day 9; outline: as §1
[6] = test system: P388; assay: Antitumor activity against mouse P388 cells allografted in mouse assessed as survival at 4 mg/kg/day after 1 day; outline: as §1
[7] = test system: Leukemia cell; assay: Antitumor activity against human leukemia cells allografted in human assessed as remission of nonlymphocytic leukemia at 3 to 4 mg/m'2, iv once weekly dosed through push technique
[8] = test system: Leukemia cell; assay: Antitumor activity against human leukemia cells allografted in human assessed as remission of acute lymphocytic leukemia at 3 to 4 mg/m'2, iv once weekly dosed through push technique

Measured: Activity

CC[C@]1(O)C[C@@H]2CN(CCc3c([nH]c4ccccc34)[C@@](C(=O)OC)(c3cc4c(cc3OC)N(C)[C@H]3[C@@](O)(C(N)=O)[C@H](O)[C@]5(CC)C=CCN6CC[C@]43[C@@H]65)C2)C1
active: [7] | [8]
inactive: all other assays above

From ChEMBL document CHEMBL3272325, “Structure-activity relationships of dimeric Catharanthus alkaloids. 1. Deacetylvinblastine amide (vindesine) sulfate” (J Med Chem, 1978)
